Measurements taken from ChEMBL document CHEMBL1139474, “Cellular apoptosis and cytotoxicity of phenolic compounds: a quantitative structure-activity relationship study” (J Med Chem, 2005).
pIC50: −log10 of the molar value.

Columns and labels:
CCRF-CEM = test: Cytotoxicity against human CCRF-CEM cells
[1] = Cytotoxicity against human CEM/VLB cells
L1210 [2] = test: Activity against caspase-mediated apoptosis in mouse L1210 cells at 0.1 mM; assay type: functional
L1210 [3] = test: Cytotoxicity against mouse L1210 cells; details: for log(1/ID50): mouse, l1210
L1210 [4] = test: Activity against caspase-mediated apoptosis in mouse L1210 cells; assay type: functional
HL-60 [5] = test: Cytotoxicity against human HL60 cells; assay type: cell-based
In short: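 HL-60 cells grown at 37 °C in RPMI with L-glutamine and 10% FBS, then seeded at (2–5) × 10⁴ cells/mL, in duplicate, at eight or more concentrations. Compounds were diluted in unsupplemented RPMI and added 1:10. After 48 h of continuous exposure, CyQUANT GR nucleic-acid dye fluorescence was read (ex 485/em 530 nm). IC50 is the concentration giving 50% lower fluorescence than controls, taken from the dose-response curve.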

MCF7 = test: Cytotoxicity against human MCF7 cells
L1210 [6] = test: Induction of apoptosis in mouse L1210 cells at 151 uM; assay type: functional
In short: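 L1210 cells at 4 × 10⁴ cells/mL were incubated with or without the phenol for 12 h at 37 °C. Caspase activity was then measured in a homogeneous fluorimetric assay: DEVD-rhodamine 110 substrate in incubation buffer was added for 2 h at 37 °C, and fluorescence was read at 521 nm with excitation at 490 nm.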

HL-60 [7] = test: Induction of DNA fragmentation in human HL60 cells after 16 hrs; assay type: functional, cell-based; details: HL-60, 16 h

CCCCCCOc1ccc(O)cc1
log(1/ID50) (CCRF-CEM): 5.34 | log(1/ID50) [1]: 5.37 | Activity (L1210 [2]): <15% | log(1/ID50) (L1210 [3]): 5.5

COc1cc(C)cc(OC)c1O
log(1/ID50) (L1210 [4]): 2.4 | log(1/ID50) (L1210 [3]): 2.89

COc1cc(N)cc(OC)c1O
log(1/ID50) (L1210 [4]): 3.1 | log(1/ID50) (L1210 [3]): 5.52

Nc1cccc(O)c1 [3-AMINOPHENOL]
Activity (L1210 [2]): <15% | log(1/ID50) (L1210 [4]): 1.25

Cc1ccccc1O [ORTHOCRESOL]
Activity (L1210 [2]): <15% | log(1/ID50) (L1210 [4]): 1.87 | log(1/ID50) (L1210 [3]): 3.52

N#Cc1ccc(O)cc1 [4-CYANOPHENOL]
Activity (L1210 [2]): <15% | log(1/ID50) (L1210 [4]): 0.1 | log(1/ID50) (L1210 [3]): 3.44

C[C@]12CC[C@@H]3c4ccc(O)cc4CC[C@H]3[C@@H]1CC[C@@H]2O [ESTRADIOL]
log(1/ID50) (HL-60 [5]): 3.6

COc1cccc(OC)c1O [SYRINGOL]
log(1/ID50) (L1210 [4]): 2.7 | log(1/ID50) (L1210 [3]): 3.86

COCc1cc(C(C)(C)C)c(O)c(C(C)(C)C)c1
log(1/ID50) (L1210 [4]): 2.9 | log(1/ID50) (L1210 [3]): 3.93

COc1ccc(O)cc1 [MEQUINOL]
log(1/ID50) (CCRF-CEM): 4.41 | log(1/ID50) [1]: 4.36 | Activity (L1210 [2]): <15% | log(1/ID50) (L1210 [4]): 0.02 | log(1/ID50) (HL-60 [5]): 3.6

Oc1cccc(F)c1
Activity (L1210 [2]): <15% | log(1/ID50) (L1210 [4]): 0.82 | log(1/ID50) (L1210 [3]): 3.46

CCc1ccc(O)cc1
log(1/ID50) (CCRF-CEM): 3.79 | log(1/ID50) [1]: 3.84 | Activity (L1210 [2]): <15% | log(1/ID50) (L1210 [3]): 3.86 | log(1/ID50) (MCF7): 2.91

O=[N+]([O-])c1ccc(O)cc1 [P-NITROPHENOL]
log(1/ID50) (CCRF-CEM): 3.28 | log(1/ID50) [1]: 3.36 | Activity (L1210 [2]): <15% | log(1/ID50) (L1210 [4]): 1 | log(1/ID50) (L1210 [3]): 3.45

CC(C)(C)c1cc(C#N)cc(C(C)(C)C)c1O
log(1/ID50) (L1210 [4]): 2.88 | log(1/ID50) (L1210 [3]): 4.68

CC(C)(C)c1ccccc1O
Activity (L1210 [2]): <15% | log(1/ID50) (L1210 [4]): 2.42 | log(1/ID50) (L1210 [3]): 4

NC(=O)c1ccc(O)cc1
log(1/ID50) (CCRF-CEM): 2.23 | log(1/ID50) [1]: 2.38 | Activity (L1210 [2]): <15% | log(1/ID50) (L1210 [3]): 2.48

Cl.Nc1ccc(O)cc1 [4-AMINOPHENOL HYDROCHLORIDE]
log(1/ID50) (CCRF-CEM): 4.61 | log(1/ID50) [1]: 1.94 | Activity (L1210 [2]): <15% | log(1/ID50) (L1210 [3]): 5.09 | log(1/ID50) (HL-60 [5]): 4.5

Cc1cccc(O)c1 [METACRESOL]
Activity (L1210 [2]): <15% | log(1/ID50) (L1210 [4]): 0.45 | log(1/ID50) (L1210 [3]): 3.54

CCOc1ccc(O)cc1 [1-hydroxy-4-ethoxybenzene]
Activity (L1210 [2]): <15% | log(1/ID50) (L1210 [3]): 4.64 | log(1/ID50) (MCF7): 3.7

COc1cc(C(C)(C)C)c(O)c(C(C)(C)C)c1
log(1/ID50) (L1210 [4]): 2.87 | log(1/ID50) (L1210 [3]): 3.71

NS(=O)(=O)c1ccc(O)cc1
log(1/ID50) (CCRF-CEM): 2.31 | log(1/ID50) [1]: 2.11 | Activity (L1210 [2]): <15% | log(1/ID50) (L1210 [3]): 2.5

CC(C)(c1ccc(O)cc1)c1ccc(O)cc1 [BISPHENOL A]
log(1/ID50) (CCRF-CEM): 4.18 | log(1/ID50) [1]: 3.96 | Activity (L1210 [2]): <15%

Oc1ccccc1I
Activity (L1210 [2]): <15% | log(1/ID50) (L1210 [4]): 2.38 | log(1/ID50) (L1210 [3]): 3.95

CCc1cc(C(C)(C)C)c(O)c(C(C)(C)C)c1
log(1/ID50) (L1210 [4]): 2.43 | log(1/ID50) (L1210 [3]): 3.91

CC(=O)c1ccc(O)cc1 [4-HYDROXYACETOPHENONE]
Activity (L1210 [2]): <15% | log(1/ID50) (L1210 [4]): 0.03

CCCOc1ccc(O)cc1 [1-hydroxy-4-propoxybenzene]
Activity (L1210 [2]): <15% | log(1/ID50) (L1210 [4]): 0.09 | log(1/ID50) (L1210 [3]): 4.85 | log(1/ID50) (HL-60 [5]): 3.7

COc1cc(/C=C/C=O)cc(OC)c1O
log(1/ID50) (L1210 [4]): 2.6 | log(1/ID50) (L1210 [3]): 4.25

CCCCOc1ccc(O)cc1
Activity (L1210 [2]): <15% | log(1/ID50) (L1210 [4]): 0.14 | log(1/ID50) (L1210 [3]): 5.2

Cc1ccc(O)cc1 [p-CRESOL]
log(1/ID50) (CCRF-CEM): 3.82 | log(1/ID50) [1]: 4.05 | Activity (L1210 [2]): <15% | log(1/ID50) (L1210 [3]): 3.85 | log(1/ID50) (HL-60 [5]): 3.35

CC/C(=C(/CC)c1ccc(O)cc1)c1ccc(O)cc1 [DIETHYLSTILBESTROL]
log(1/ID50) (HL-60 [5]): 4

COc1cc(C(C)=O)cc(OC)c1O [ACETOSYRINGONE]
log(1/ID50) (L1210 [4]): 2.8 | log(1/ID50) (L1210 [3]): 3.06

N#Cc1cccc(O)c1
Activity (L1210 [2]): <15% | log(1/ID50) (L1210 [4]): 1.11 | log(1/ID50) (L1210 [3]): 3.11

COc1ccc(O)c(C(C)(C)C)c1.COc1ccc(O)cc1C(C)(C)C [BUTYLATED HYDROXYANISOLE]
Activity (L1210 [6]): 15% | pIC50 (HL-60 [7]): 2.86 | log(1/ID50) (L1210 [4]): 2.71 | log(1/ID50) (L1210 [3]): 3.82

CC(C)(C)c1cccc(C(C)(C)C)c1O
log(1/ID50) (L1210 [4]): 1.9 | log(1/ID50) (L1210 [3]): 3.85

CC(=O)c1cc(C(C)(C)C)c(O)c(C(C)(C)C)c1
log(1/ID50) (L1210 [4]): 2.41 | log(1/ID50) (L1210 [3]): 3.94

Oc1ccc(Cl)cc1 [PARACHLOROPHENOL]
log(1/ID50) (CCRF-CEM): 3.45 | log(1/ID50) [1]: 3.89 | Activity (L1210 [2]): <15% | log(1/ID50) (L1210 [3]): 4.29

Oc1cccc(O)c1 [RESORCINOL]
Activity (L1210 [2]): <15% | log(1/ID50) (L1210 [4]): 0.79 | log(1/ID50) (L1210 [3]): 3.46

Oc1ccc(I)cc1
log(1/ID50) (CCRF-CEM): 4.29 | log(1/ID50) [1]: 3.86 | Activity (L1210 [2]): <15% | log(1/ID50) (L1210 [3]): 3.86

CCCCc1ccc(O)cc1.Cl
Activity (L1210 [2]): <15% | log(1/ID50) (HL-60 [5]): 3.52

C[C@]12CCc3c(ccc4cc(O)ccc34)[C@@H]1CCC2=O [EQUILENIN]
log(1/ID50) (HL-60 [5]): 3.9

Oc1ccccc1 [PHENOL]
log(1/ID50) (CCRF-CEM): 3.27 | log(1/ID50) [1]: 2.65 | Activity (L1210 [2]): <15% | log(1/ID50) (L1210 [4]): -0.2 | log(1/ID50) (L1210 [3]): 3.27 | log(1/ID50) (HL-60 [5]): 3.05 | log(1/ID50) (MCF7): 2.56

CC(C)(C)c1cc(C=O)cc(C(C)(C)C)c1O
log(1/ID50) (L1210 [4]): 2.49 | log(1/ID50) (L1210 [3]): 4.06

CCCc1ccccc1O
Activity (L1210 [2]): <15% | log(1/ID50) (L1210 [4]): 2.16 | log(1/ID50) (L1210 [3]): 3.49

CCc1ccccc1O
Activity (L1210 [2]): <15% | log(1/ID50) (L1210 [4]): 2.11

Oc1cccc(Br)c1
Activity (L1210 [2]): <15% | log(1/ID50) (L1210 [4]): 1 | log(1/ID50) (L1210 [3]): 3.82

CC(C)c1ccccc1O
Activity (L1210 [2]): <15% | log(1/ID50) (L1210 [4]): 2.38 | log(1/ID50) (L1210 [3]): 3.5

COc1cccc(O)c1 [1-hydroxy-3-methoxybenzene]
Activity (L1210 [2]): <15% | log(1/ID50) (L1210 [4]): 1.31 | log(1/ID50) (L1210 [3]): 3.71

Nc1ccccc1O [QUESTIOMYCIN B]
Activity (L1210 [2]): <15% | log(1/ID50) (L1210 [4]): 2.29 | log(1/ID50) (L1210 [3]): 5.16

CC(=O)Oc1cc(C(C)(C)C)c(O)c(C(C)(C)C)c1
log(1/ID50) (L1210 [4]): 2.8 | log(1/ID50) (L1210 [3]): 4.35

COc1cc(NC(C)=O)cc(OC)c1O
log(1/ID50) (L1210 [4]): 2.5 | log(1/ID50) (L1210 [3]): 3.99

COc1ccccc1O [GUAIACOL]
Activity (L1210 [2]): <15% | log(1/ID50) (L1210 [4]): 2.41

CC(C)(C)c1cc([N+](=O)[O-])cc(C(C)(C)C)c1O
log(1/ID50) (L1210 [4]): 2.49 | log(1/ID50) (L1210 [3]): 4.9

CC(C)(C)c1cc(O)cc(C(C)(C)C)c1O
log(1/ID50) (L1210 [4]): 2.5 | log(1/ID50) (L1210 [3]): 4.16

Oc1ccc(Oc2ccccc2)cc1
Activity (L1210 [2]): <15% | log(1/ID50) (L1210 [4]): 0.19 | log(1/ID50) (L1210 [3]): 4.97 | log(1/ID50) (MCF7): 3.99

O=[N+]([O-])c1cccc(O)c1 [3-NITRO-PHENOL]
Activity (L1210 [2]): <15% | log(1/ID50) (L1210 [4]): 0.79 | log(1/ID50) (L1210 [3]): 3.48

CC(=O)Nc1cccc(O)c1 [METACETAMOL]
Activity (L1210 [2]): <15% | log(1/ID50) (L1210 [4]): 1.1 | log(1/ID50) (L1210 [3]): 2.65

Cc1cc(C(C)(C)C)c(O)c(C(C)(C)C)c1 [BUTYLATED HYDROXYTOLUENE]
pIC50 (HL-60 [7]): 2.50 | log(1/ID50) (L1210 [4]): 2.09 | pIC50 (L1210 [3]; Mus musculus, L1210): 4.04 | log(1/ID50) (L1210 [3]): 4.04

CCCc1ccc(O)cc1
log(1/ID50) (CCRF-CEM): 3.72 | log(1/ID50) [1]: 3.73 | Activity (L1210 [2]): <15% | log(1/ID50) (L1210 [3]): 4.04
